Screens (PubChem BioAssay)
Many of the other results were omitted from the sample, so hits are more common in it than they were.
Calb FLC: C. albicans growth modulation with fluconazole. C. albicans CaCi-2 (fluconazole-resistant clinical isolate) + fluconazole, Alamar Blue growth, 48 h. growth inhibition, % (test concentration not listed). actives 0.57% (n = 300,000);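 active = growth inhibition above about 58% in most replicates, limit read from the data, passing the limit was not always enough; inconclusive = exactly half the replicates above a set limit; inactive = most replicates below a set limit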;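 also: all wells also contain fluconazole at 8 µg/ml as a sub-toxic cotreatment; 0% = median of DMSO wells and 100% = median of geldanamycin control wells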
PolyA inh: blocks polyadenylation in yeast reporter cells; S. cerevisiae SKY197-pL101 polyadenylation reporter, beta-gal luminescence; efflux-impaired pdr1/pdr3 knockout yeast; score 100 = 6 SD above DMSO; actives 0.02% (n = 300,000); activity score, % at 12 µM;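 active = lowest replicate activity score at least 50, where 100 means six control SD above control mean; inconclusive = lowest score under 50 but half or more replicates reach 50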;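 also: yeast exposed to compound for 9 h at 30 °C; higher score means more reporter readthrough which indicates perturbed polyadenylation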
T cruzi repl: blocks replication of Trypanosoma cruzi. inhibition, % (concentration not given with the values). T. cruzi beta-gal in NIH3T3, luminescence, 90 h. actives 1.4% (n = 300,000);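 active = mean inhibition across valid replicates above about 55%, limit read from the data; inconclusive = mean below that limit but half or more replicates reach it; inactive = mean below it, under half of replicates reach it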;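 also: signal also drops with host cell toxicity which is not excluded here; 0% = plate median of DMSO wells and 100% = zero luminescence signal; higher percent means less beta-gal luminescence so fewer parasites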
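System: mouse NIH/3T3 fibroblasts infected with β-gal-expressing T. cruzi Tulahuen C4 / Input: NIH/3T3 cells, 5,000 per well / Buffer or medium: Low-serum DMEM with 2% FBS / Probe or stimulus: 5000 reporter trypomastigotes per well / Schedule: ≥90 h infection period, 3 h prior cell attachment / Measured by: GalScreen luminescence, 60 min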
NALP3 yeast inh: NALP3 inhibition in yeast; Yeast reconstituted NLRP3/ASC/caspase-1, beta-gal luminescence, 24 h; inhibition, % at 10 µM; actives 0.39% (n = 330,000); AID 2825;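 active = inhibition of 50% or more; inactive = inhibition below 50%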;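 also: plate controls were induced DMSO wells for no effect and uninduced yeast grown without galactose for full effect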
Lmaj promast: Leishmania major promastigote growth inhibition. inhibition, % at 10 µM. Leishmania major promastigotes, resazurin fluorescence viability. AID 1063. actives 9% (n = 200,000); in the data active = inhibition above about 50%;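 also: promastigotes grown with compound for 44 hours at 28 °C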
NALP1 inh: NALP1 inhibition; S. cerevisiae NALP1/ASC/caspase-1 growth, X-gal OD620, 72 h; inhibition, % at 10 µM; actives 0.61% (n = 280,000); in the data active = inhibition mostly above about 24%, no sharp cut-off; inactive = mostly below about 32%
* hit, by the source's call; ? = inconclusive; / = no result given.

SMILES	Calb FLC	PolyA inh	T cruzi repl	NALP3 yeast inh	Lmaj promast	NALP1 inh
Cc1ccc(C(=O)NCCc2nnc3ccc(SCC(=O)Nc4cc(C)on4)nn23)cc1	-4.7	8.6	-5.9	-2.9	4.9	-0.7
CCCN1CCN(CCCNC(=O)C2CCCN(c3nc4ccc(OCC)cc4s3)C2)CC1 (configuration not stated)	-11.3	2.5	-2.7	-10.1	64.3*	11.3
c1ccc2c(c1)C(=Nn1cnnc1)c1ccccc1-2	-1.1	-14.1	-22.0	1.9	14.1	13.6
Cc1ccc(NC(=O)NCc2ccccn2)c(C)c1	95.3*	/	/	12.7	/	-4.0
Nc1nc2n(n1)C(c1ccccc1)CC(c1ccc(F)cc1)N2 (configuration not stated)	-1.3	-18.5	2.8	8.2	-4.9	0.5
CCCn1c(SCC(=O)N2CC(=O)Nc3ccccc32)nc2ccccc21	-8.3	-4.2	-2.5	10.4	-4.5	10.0
Cc1ccc(S(=O)(=O)N2CCC(C(=O)OC(C)C(=O)NC(N)=O)CC2)cc1C (configuration not stated)	-4.8	-3.5	-28.5	-10.4	/	/
Nc1cnn(Cc2ccc(F)cc2)c1	-8.3	2.1	0.5	-6.7	14.8	4.0
C=CCn1c(SCc2nc3ccccc3c(=O)[nH]2)nc2sc3c(c2c1=O)CCCC3	-1.3	0.9	-10.8	0.7	/	2.9
CC(C)CCN(C(=O)c1ccc(Br)cc1)c1c(N)n(Cc2ccccc2)c(=O)[nH]c1=O	/	/	/	19.6	/	/
Cc1ccc(C(=O)Nc2cc3c(oc2=O)CCCC3=O)cc1	5.9	-2.0	-4.8	16.7	-2.7	10.1
C=CCc1cc(C=O)cc(OC)c1OCc1c(Cl)cccc1Cl	8.8	13.4	-7.1	23.7	79.2*	-4.2
CCN(CC)S(=O)(=O)N1CCC(C(=O)NCCC2=CCCCC2)CC1	-4.4	4.9	0.5	14.2	-2.5	-2.0
CCOC(=O)N1CCN(S(=O)(=O)c2ccc(C(=O)NNc3nc4c(C)cccc4s3)cc2)CC1	0.1	6.2	44.5	9.4	0.5	30.5
Cc1nc2cc(Nc3nnc(-c4ccccc4)c4ccccc34)ccc2n1C	4.5	2.3	40.4	4.4	88.4*	0.1
CCSc1nnc(NC(=O)C2CC2c2ccccc2)s1 (configuration not stated)	-6.4	-9.6	2.6	1.1	81.8*	28.0
Cc1onc(-c2ccc(Cl)cc2)c1-c1ccnc(SCC(=O)Nc2cc(Cl)cc(Cl)c2)n1	2.2	4.4	58.7*	-1.5	/	3.0
CC1CCC2(CC1)NC(=O)N(NC(=O)CSc1nnc(NC3CC3)s1)C2=O (configuration not stated)	/	/	/	2.4	/	/
Cn1cc([N+](=O)[O-])c(C(=O)N(Cc2ccccc2)Cc2ccccc2)n1	-10.4	-3.5	6.1	9.2	37.1	27.8
O=C(NCCc1ccc(Cl)cc1)/C(=C/c1cccnc1)NC(=O)c1ccccc1	3.3	-6.9	12.9	1.8	58.7*	11.9
C/C(=N/NC(=O)CNC(=O)Cc1ccc(Cl)cc1)c1ccco1	-4.8	7.1	-3.3	1.6	/	9.7
Cc1nn2c(N3CCN(C)CC3)cc(C(C)(C)C)nc2c1-c1ccccc1	36.0	-4.9	66.6*	19.0	/	22.9
Cc1ccc(NC(=S)N2CCC(N(C)CC3CCCO3)CC2)c(C)c1 (configuration not stated)	-0.9	26.1	-9.8	13.2	90.5*	14.3
COc1ccc(OC)c(NC(=O)CCCNC(=O)Cn2cnc3sc(C)c(C)c3c2=O)c1	-4.0	-18.8	0.1	20.2	/	6.6
NS(=O)(=O)c1ccc(NCc2c(F)cccc2Cl)cc1	9.2	-1.3	-20.2	/	8.4	4.8
SMILES	Calb FLC	PolyA inh	T cruzi repl	NALP3 yeast inh	Lmaj promast	NALP1 inh
C=CCn1c(SCC(=O)NC2(C)CCS(=O)(=O)C2)nc2ccccc21 (configuration not stated)	/	/	/	2.0	/	/
CC(C)CCNC(=O)C(c1cccnc1)N(CCc1ccccc1)C(=O)Cn1nnc2ccccc21 (configuration not stated)	2.7	-14.4	23.1	9.4	8.8	-3.1
N/C(=N\OC(=O)c1ccc2ccccc2c1)c1ccccc1Cl	24.7	0.3	71.5*	25.5	/	26.5
CC1=CC(C)[C@H](/C=N/n2c(=O)[nH]c3c([nH]c4ccc(Br)cc43)c2=O)C(C)C1 (some centres not stated)	-7.2	3.0	63.7*	-17.6	14.2	-0.5
O=c1[nH]c(N/N=C/c2ccccc2)nc2ccccc12	22.7	6.2	-1.1	25.2	57.8*	36.5
Cc1ccccc1N(CC(=O)N/N=C/c1ccc(F)cc1)C(=O)c1ccccc1	32.6	8.4	8.6	-0.2	99.2*	20.6
